Laboratory results published in ChEMBL document CHEMBL1155867, “Synthesis and evaluation of alpha,alpha'-disubstituted phenylacetate derivatives for T-type calcium channel blockers” (Bioorg Med Chem Lett, 2008).
pIC50: −log10 of the molar value. One block for each compound: values may come before it.

Experiments:
[1] = molecular target: T1, Voltage-dependent T-type calcium channel subunit alpha-1G (Homo sapiens, UniProt O43497); experiment: Antagonist activity at T type calcium channel alpha1G expressed in HEK293 cells assessed as inhibition of peak currents at 10 uM by whole-cell patch-clamp method; type: functional, cell-based
[2] = molecular target: T1, Voltage-dependent T-type calcium channel subunit alpha-1G; experiment: Antagonist activity at T type calcium channel alpha1G expressed in HEK293 cells assessed as inhibition of peak currents by whole-cell patch-clamp method; type: functional, cell-based
How it was run: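 Whole-cell patch clamp on HEK293 cells expressing alpha1G. External solution contained 140 mM NaCl, CaCl2, 10 mM Hepes and 10 mM glucose at pH 7.4. Pipettes were 3–4 MΩ, with Mg-ATP in the internal solution. Currents were evoked every 15 s by a 50 ms step from −100 to −30 mV. IC50 came from dose–response fits of peak current inhibition.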

[3] = molecular target: T1, Voltage-dependent T-type calcium channel subunit alpha-1G; experiment: Antagonist activity at T type calcium channel alpha1G expressed in HEK293 cells assessed as inhibition of peak currents at 1 uM by whole-cell patch-clamp method; type: functional, cell-based
[4] = Tmax in mouse plasma at 50 mg/kg, po; type: ADME, organism-based; set-up: dose 50 mg/kg, route oral
How it was run: (§1)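 Single oral gavage dose of 50 mg/kg to mice. Vehicle was DMA/Cremophor EL/PBS (10/10/80 v/v %). Plasma and brain were sampled. AUC0–t was calculated by the linear trapezoidal rule, and brain/plasma ratio was taken as AUCbrain/AUCplasma.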

[5] = Ratio of Cmax for mouse brain to Cmax for mouse plasma at 50 mg/kg, po; type: ADME, organism-based; set-up: dose 50 mg/kg, route oral
[6] = Inhibition of L type calcium channel at 1 uM
[7] = Metabolic stability in mouse liver; type: ADME, tissue-based; conditions: liver (preparation not stated)
[8] = AUC (0 to t) in mouse brain at 50 mg/kg, po; type: ADME, organism-based; set-up: dose 50 mg/kg, route oral; how it was run: as §1
[9] = AUC (0 to t) in mouse plasma at 50 mg/kg, po; type: ADME, organism-based; set-up: dose 50 mg/kg, route oral; how it was run: as §1
[10] = Selectivity for T type calcium channel alpha1G over L type calcium channel
[11] = Tmax in mouse brain at 50 mg/kg, po; type: ADME, organism-based; set-up: dose 50 mg/kg, route oral; how it was run: as §1
[12] = Ratio of IC50 for human ERG channel to IC50 for T type calcium channel alpha1G
[13] = Ratio of AUC (0 to t) for mouse brain to AUC (0 to t) for mouse plasma at 50 mg/kg, po; type: ADME, organism-based; set-up: dose 50 mg/kg, route oral
How it was run: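 Mice got a single oral 50 mg/kg dose in DMA/Cremophor EL/PBS (10/10/80 v/v %). Plasma and brain levels were measured to give Tmax, Cmax and AUC0–t, with AUC by the linear trapezoidal rule. Brain/plasma ratio taken from the brain and plasma parameters (B/P = AUC_brain/AUC_plasma).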

[14] = Cmax in mouse plasma at 50 mg/kg, po; type: ADME, organism-based; set-up: dose 50 mg/kg, route oral; how it was run: as §1
[15] = molecular target: Voltage-gated inwardly rectifying potassium channel KCNH2 (Homo sapiens, UniProt Q12809); experiment: Inhibition of human ERG channel
[16] = Cmax in mouse brain at 50 mg/kg, po; type: ADME, organism-based; set-up: dose 50 mg/kg, route oral; how it was run: as §1
[17] = molecular target: T1, Voltage-dependent T-type calcium channel subunit alpha-1G; experiment: Antagonist activity at T type calcium channel alpha1G expressed in HEK293 cells assessed as inhibition of peak currents by whole-cell patch-clamp method

T1 sequence (O43497 whole entry): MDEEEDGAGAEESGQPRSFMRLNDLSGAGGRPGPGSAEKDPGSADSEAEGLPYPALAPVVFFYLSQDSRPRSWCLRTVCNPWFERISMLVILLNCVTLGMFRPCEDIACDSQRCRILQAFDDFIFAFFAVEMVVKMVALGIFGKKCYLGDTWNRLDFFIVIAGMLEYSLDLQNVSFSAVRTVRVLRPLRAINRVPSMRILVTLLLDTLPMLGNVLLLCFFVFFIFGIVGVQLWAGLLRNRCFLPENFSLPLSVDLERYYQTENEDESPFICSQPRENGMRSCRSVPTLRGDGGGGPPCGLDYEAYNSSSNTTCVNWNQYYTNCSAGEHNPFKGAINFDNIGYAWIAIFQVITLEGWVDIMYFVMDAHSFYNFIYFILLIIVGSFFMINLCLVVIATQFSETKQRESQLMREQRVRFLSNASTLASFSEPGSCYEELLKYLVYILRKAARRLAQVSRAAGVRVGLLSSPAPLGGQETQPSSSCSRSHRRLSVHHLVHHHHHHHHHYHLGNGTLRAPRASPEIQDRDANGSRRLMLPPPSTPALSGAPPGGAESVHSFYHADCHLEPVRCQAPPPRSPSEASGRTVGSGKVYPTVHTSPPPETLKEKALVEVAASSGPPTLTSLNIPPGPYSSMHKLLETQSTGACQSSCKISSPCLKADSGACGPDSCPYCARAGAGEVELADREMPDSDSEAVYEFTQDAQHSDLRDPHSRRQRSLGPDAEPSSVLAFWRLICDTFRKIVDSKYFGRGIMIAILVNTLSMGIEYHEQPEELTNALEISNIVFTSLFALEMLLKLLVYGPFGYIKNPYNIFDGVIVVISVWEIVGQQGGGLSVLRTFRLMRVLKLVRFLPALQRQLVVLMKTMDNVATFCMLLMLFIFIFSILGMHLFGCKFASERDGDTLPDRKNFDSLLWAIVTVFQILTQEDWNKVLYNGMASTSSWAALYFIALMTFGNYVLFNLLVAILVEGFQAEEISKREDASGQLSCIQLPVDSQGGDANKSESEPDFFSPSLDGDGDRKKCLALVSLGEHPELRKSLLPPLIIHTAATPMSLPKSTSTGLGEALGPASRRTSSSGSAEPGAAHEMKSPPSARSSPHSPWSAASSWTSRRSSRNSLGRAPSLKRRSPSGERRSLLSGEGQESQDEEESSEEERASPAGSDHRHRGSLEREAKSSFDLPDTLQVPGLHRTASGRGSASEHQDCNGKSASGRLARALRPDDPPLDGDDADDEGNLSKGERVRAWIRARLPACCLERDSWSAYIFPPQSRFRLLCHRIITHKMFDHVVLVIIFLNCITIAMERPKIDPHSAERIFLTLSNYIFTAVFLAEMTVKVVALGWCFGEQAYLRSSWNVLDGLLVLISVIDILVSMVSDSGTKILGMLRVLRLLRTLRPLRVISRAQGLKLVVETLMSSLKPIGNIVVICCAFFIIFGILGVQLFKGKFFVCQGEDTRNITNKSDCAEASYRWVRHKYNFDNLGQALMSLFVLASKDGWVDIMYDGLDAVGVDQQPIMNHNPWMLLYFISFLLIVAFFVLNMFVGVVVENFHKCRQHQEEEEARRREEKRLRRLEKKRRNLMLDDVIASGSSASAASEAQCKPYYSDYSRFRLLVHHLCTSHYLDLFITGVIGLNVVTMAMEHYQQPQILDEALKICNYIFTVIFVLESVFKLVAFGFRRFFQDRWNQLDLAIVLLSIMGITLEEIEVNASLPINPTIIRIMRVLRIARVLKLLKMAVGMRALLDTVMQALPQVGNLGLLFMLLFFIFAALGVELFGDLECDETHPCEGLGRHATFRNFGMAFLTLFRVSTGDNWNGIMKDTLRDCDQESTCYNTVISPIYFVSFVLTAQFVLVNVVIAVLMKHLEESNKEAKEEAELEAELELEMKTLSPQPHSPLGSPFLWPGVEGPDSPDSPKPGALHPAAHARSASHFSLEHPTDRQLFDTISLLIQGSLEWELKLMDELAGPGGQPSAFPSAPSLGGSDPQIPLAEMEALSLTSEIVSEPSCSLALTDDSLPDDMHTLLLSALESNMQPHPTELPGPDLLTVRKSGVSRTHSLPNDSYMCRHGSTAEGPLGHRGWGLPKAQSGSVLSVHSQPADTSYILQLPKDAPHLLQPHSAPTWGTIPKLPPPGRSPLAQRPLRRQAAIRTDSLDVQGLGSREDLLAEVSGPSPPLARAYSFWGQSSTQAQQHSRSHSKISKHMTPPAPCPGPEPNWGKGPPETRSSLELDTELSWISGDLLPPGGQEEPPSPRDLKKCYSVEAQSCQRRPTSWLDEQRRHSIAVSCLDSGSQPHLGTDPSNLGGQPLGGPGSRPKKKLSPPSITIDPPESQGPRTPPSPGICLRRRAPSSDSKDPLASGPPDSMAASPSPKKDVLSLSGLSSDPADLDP
Voltage-gated inwardly rectifying potassium channel KCNH2, sequence (Q12809 whole entry): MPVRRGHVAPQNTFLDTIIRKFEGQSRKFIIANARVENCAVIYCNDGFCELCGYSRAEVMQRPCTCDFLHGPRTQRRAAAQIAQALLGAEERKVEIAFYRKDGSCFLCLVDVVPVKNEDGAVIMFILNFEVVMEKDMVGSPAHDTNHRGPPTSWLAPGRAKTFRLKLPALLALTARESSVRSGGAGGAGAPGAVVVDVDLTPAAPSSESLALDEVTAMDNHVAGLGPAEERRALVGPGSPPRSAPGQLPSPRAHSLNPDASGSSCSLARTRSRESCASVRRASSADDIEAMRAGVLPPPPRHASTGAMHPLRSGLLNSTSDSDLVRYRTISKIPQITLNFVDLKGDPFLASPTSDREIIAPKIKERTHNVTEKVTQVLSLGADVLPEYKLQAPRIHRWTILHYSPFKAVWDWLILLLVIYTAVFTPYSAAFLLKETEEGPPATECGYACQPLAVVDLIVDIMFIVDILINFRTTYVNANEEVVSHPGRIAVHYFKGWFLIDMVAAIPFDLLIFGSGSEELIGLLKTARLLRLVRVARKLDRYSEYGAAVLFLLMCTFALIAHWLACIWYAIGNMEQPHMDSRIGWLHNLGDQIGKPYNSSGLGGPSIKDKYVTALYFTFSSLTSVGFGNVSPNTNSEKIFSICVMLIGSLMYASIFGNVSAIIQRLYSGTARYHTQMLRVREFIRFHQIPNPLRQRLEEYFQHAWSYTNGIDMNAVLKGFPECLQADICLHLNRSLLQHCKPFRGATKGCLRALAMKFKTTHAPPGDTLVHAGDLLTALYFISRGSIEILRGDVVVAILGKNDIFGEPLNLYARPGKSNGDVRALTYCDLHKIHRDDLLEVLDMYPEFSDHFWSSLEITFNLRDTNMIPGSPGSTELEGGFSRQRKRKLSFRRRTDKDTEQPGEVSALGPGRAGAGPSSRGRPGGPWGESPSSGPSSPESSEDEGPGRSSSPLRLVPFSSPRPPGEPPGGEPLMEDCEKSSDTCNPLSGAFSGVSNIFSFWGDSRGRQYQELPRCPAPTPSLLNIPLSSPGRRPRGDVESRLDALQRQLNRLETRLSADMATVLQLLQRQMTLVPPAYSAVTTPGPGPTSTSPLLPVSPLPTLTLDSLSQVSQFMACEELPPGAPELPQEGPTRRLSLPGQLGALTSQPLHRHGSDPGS

SMILES: COC(=O)C(CCCN1CCN(Cc2ccccc2F)CC1)(c1ccc(Br)cc1)C(C)C (stereo not drawn)
inhibition [1]: 90.4%

SMILES: CCOC(=O)C(CCCN(C)CCCc1nc2ccccc2[nH]1)(c1ccccc1)C(C)C (stereo not drawn)
inhibition [1]: 98.3%

SMILES: CCOC(=O)C(CCCN1CCN(Cc2ccc(F)cc2)CC1)(c1ccccc1)C(C)C (stereo not drawn)
inhibition [1]: 94%

SMILES: COC(=O)C(CCCN1CCN(c2ccccc2OC)CC1)(c1ccc(Br)cc1)C(C)C (stereo not drawn)
inhibition [1]: 94.1% | pIC50 [2]: 7.02

SMILES: COC(=O)C(CCCN1CCN(Cc2cccc(C)c2)CC1)(c1ccc(Br)cc1)C(C)C (stereo not drawn)
inhibition [1]: 94.9%

SMILES: COC(=O)C(CCCN1CCN(Cc2ccc(OC)c(OC)c2OC)CC1)(c1ccc(Br)cc1)C(C)C (stereo not drawn)
inhibition [1]: 95.1%

SMILES: CCOC(=O)C(CCCN1CCN(Cc2ccc(OC)cc2)CC1)(c1ccccc1)C(C)C (stereo not drawn)
inhibition [1]: 96.3%

SMILES: COC(=O)C(CCCN1CCN(Cc2ccc(F)cc2)CC1)(c1ccc(Br)cc1)C(C)C (stereo not drawn)
inhibition [1]: 96.5%

SMILES: COC(=O)C(CCCN(C)CCCc1nc2ccccc2[nH]1)(c1ccc(Br)cc1)C(C)C (stereo not drawn)
Tmax [4]: 1 h | Kp [5]: 0.17 | inhibition [6]: 0% | half-life [7]: 1 h | AUC(0-t) [8]: 973 ng·h/mL | AUC(0-t) [9]: 3900 ng·h/mL | inhibition [1]: 96.9% | Selectivity Index [10]: > 1000 | Tmax [11]: 1 h | Ratio IC50 [12]: 21.8 | Kp [13]: 0.25 | Cmax [14]: 1620 ng/mL | pIC50 [15]: 6.75 | Cmax [16]: 274 ng/mL | pIC50 [17]: 8.09

The remaining lines, values ahead:

inhibition [1]: 93% | pIC50 [2]: 6.55
SMILES: COC(=O)C(CCCN1CCN(Cc2cccc(C(F)(F)F)c2)CC1)(c1ccc(Br)cc1)C(C)C (stereo not drawn)

inhibition [1]: 94.5%
SMILES: COC(=O)C(CCCN(C)CCCc1nc2cc(OC)ccc2[nH]1)(c1ccc(Br)cc1)C(C)C (stereo not drawn)

inhibition [1]: 93.5%
SMILES: COC(=O)C(CCCN(C)CCCc1nc2ccccc2[nH]1)(c1ccc(OC)cc1)C(C)C (stereo not drawn)

inhibition [1]: 89.3%
SMILES: COC(=O)C(CCCN1CCN(Cc2cccc(F)c2)CC1)(c1ccc(Br)cc1)C(C)C (stereo not drawn)

inhibition [1]: 91.7%
SMILES: COC(=O)C(CCCN(C)CCCc1nc2cc(OC)ccc2[nH]1)(c1ccc(OC)cc1)C(C)C (stereo not drawn)

inhibition [1]: 96%
SMILES: COC(=O)C(CCCN1CCN(Cc2ccc(OC)cc2)CC1)(c1ccc(Br)cc1)C(C)C (stereo not drawn)

inhibition [3]: 94.2%
SMILES: COC(=O)C(CCCN(C)CCCc1nc2cc(C)c(C)cc2[nH]1)(c1ccc(Br)cc1)C(C)C (stereo not drawn)

inhibition [1]: 91.4%
SMILES: CCOC(=O)C(CCCN(C)CCCc1nc2cc(C)c(C)cc2[nH]1)(c1ccccc1)C(C)C (stereo not drawn)
